Measurements reported in article PMC10527432 (Cell, 2023).
Entries after “also recorded” stand apart in the source; their conditions may differ. Read-outs that look alike come from different tables or passages of the source. One block for each compound: values may come before it.

Key:
[1] = In vivo pharmacokinetics study in mice, i.v.; details: i.v. 5 mg/kg
Procedure, shortened: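 Male ICR mice received 5 mg/kg i.v. Test compound was measured in plasma and brain homogenates at successive time points, with 3 mice per time point. Brain/plasma ratios, plasma half-life and clearance were derived; data are mean ± SD.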

[2] = molecular target: aggregated α-Syn in PD brains (Homo sapiens, UniProt P37840); assay: In vitro competition assay against [3H]BF-227 in postmortem PD brain tissue; format: binding; details: read-out: Ki against [3H]BF227; postmortem PD brain tissue homogenate
Procedure, shortened: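 Postmortem PD brain homogenate (α-Syn aggregates, no other amyloid) was used at a final 100 μg tissue/mL in PBS/0.1% BSA, pH 7.0. Unlabeled test compound (0.1–1000 nM; 0.25% DMSO final) was combined with [3H]BF-227 solution (~2 nM). 100% inhibition was defined by displacement with 1 μM unlabeled compound. Each concentration was run in triplicate, giving Ki.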

[3] = system: α-Syn aggregates in primary neurons; assay: Fluorescence staining of primary neurons containing α-Syn aggregates; format: cell-based, rat; details: AAV-α-Syn + α-Syn PFFs, fluorescence microscopy
Procedure, shortened: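 Primary embryonic rat neurons were cultured at 37 °C in 5% CO2 and infected with AAV-α-Syn at DIV7. At DIV12 they received sonicated α-Syn PFFs at 100 ng/ml final, with monomer as control. Test compound was then added and binding to the intracellular aggregates was assessed by fluorescence microscopy.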

α-Syn aggregates = α-Syn aggregates (Homo sapiens, UniProt P37840, A53T); assay: Ex vivo staining after i.v. F0502B in AAV-α-Syn A53T mice; design: species or system mouse; details: 2 mg/kg i.v., 2 h
Procedure, shortened: (§1)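 Eight-month-old mice received test compound at 2 mg/kg via the tail vein, and brain sections were prepared 2 h later. Sections were stained with anti-Aβ, anti-p-Tau (AT8), anti-p-α-Syn S129 and ThS, and co-localization was assessed. Cortex was examined for 5xFAD, 3xTg and Tau P301S mice. SN was examined for mice given unilateral stereotaxic AAV9-α-Syn A53T into SN at 3 months.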

α-Syn PFFs = α-Syn PFFs (Homo sapiens, UniProt P37840); assay: Fibril binding assay; details: fluorescence, 0.08 μM fibrils, 5 μM compound
Procedure, shortened: (§2)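 In the fluorescence screen, test compound (5 μM) in 50 mM Tris-HCl, 50 mM NaCl, pH 7.4 was added to fibrils or monomers (0.08 μM) in triplicate wells. Fluorescence was read at each compound's own excitation/emission wavelengths. α-Syn fibrils were commercial, dissolved to 1 mg/ml in PBS. Tau PFFs were assembled from 3 mg/mL protein with 12.5 μM heparin for 7 days at 37 °C with shaking; mixed 3R-4R fibrils used 0N3R and 2N4R at 1.5 mg/ml each.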

Aβ or Tau aggregates = assay: Ex vivo staining after i.v. F0502B in 5xFAD, 3xTg, Tau P301S mice; design: species or system mouse; details: 2 mg/kg i.v., 2 h
Procedure, shortened: as §1

Aβ plaques or NFTs in AD = assay: Counter-staining of AD patient brain sections; design: species or system human; details: AD patients
Aβ plaques or NFTs = assay: Counter-staining of mouse brain sections; details: Tau P301S, 5xFAD, 3xTg mice
Procedure, shortened: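 Cortical slices from 14-month-old 3xTg, 6-month-old Tau P301S and 12-month-old 5xFAD mice were fixed and incubated with primary antibodies for 12 h at 4 °C. Alexa Fluor-conjugated secondary antibodies were applied for 3 h at room temperature, with DAPI (1 μg/ml) nuclear counterstain. Slices were imaged by confocal microscopy.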

Tau PFFs = Tau PFFs (Homo sapiens, UniProt P10636); assay: Fibril binding assay; details: fluorescence; 0.08 μM fibrils, 5 μM compound; regardless of 3R or 4R Tau
Procedure, shortened: as §2

[4] = molecular target: α-Syn deposits in mouse brain sections (Homo sapiens, UniProt P37840, A53T); assay: Staining of mouse brain sections containing α-Syn deposits; details: SN of AAV-α-Syn A53T-injected mice
[5] = system: α-Syn deposits in mouse brain sections; assay: as above; details: SNCA transgenic mice treated with rotenone
[6] = molecular target: aggregated α-Syn in PD/DLB patients (Homo sapiens, UniProt P37840); assay: Saturation binding assay with insoluble α-Syn fraction from PD/DLB brain
Procedure, shortened: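 Insoluble α-Syn was extracted from frozen PD and DLB brain in 50 mM Tris-HCl pH 7.4, 800 mM NaCl, 10 mM NaF, 5 mM EDTA at 100,000 × g. Pellets were re-extracted with buffer containing 1% Triton X-100, then 1% Triton X-100 plus 30% sucrose. A final 1% sarkosyl step ran overnight, followed by a 100,000 × g spin.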

Aβ PFFs = Aβ PFFs (Homo sapiens, UniProt P05067); assay: Fibril binding assay; details: fluorescence; 0.08 μM fibrils, 5 μM compound
Toxicology test in mice = format: in vivo; details: C57BL/6 mice
[7] = molecular target: α-Syn pathology in DLB and MSA patient brain (Homo sapiens, UniProt P37840); assay: Staining of DLB and MSA patient brain sections; details: DLB and MSA patients
[8] = molecular target: α-Syn deposits in PD/DLB brain homogenates (Homo sapiens, UniProt P37840); format: binding
Procedure, shortened: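 Brain lysates from 4 control and 4 patient cases were normalized for aggregate levels by pS129 western blot. Homogenates (0.2 mg/ml) were incubated with [18F]-labelled test compound (5–900 nM) for 1 h at 37 °C in 50 mM Tris-HCl, 50 mM NaCl, 0.5% sodium ascorbate, pH 7.4. Samples were then filtered, washed twice and counted by scintillation.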

[9] = molecular target: Tau fibrils in AD patients (Homo sapiens, UniProt P10636); assay: Saturation binding assay with insoluble Tau fraction from AD brain
Procedure, shortened: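 Insoluble Tau was extracted from AD brain in 10 mM Tris-HCl pH 7.4, 0.8 M NaCl, 1 mM EGTA, 10% sucrose. Sequential centrifugations up to 100,000 × g were performed at 4 °C. The pellet was resuspended in 20 mM Tris-HCl pH 7.4, 100 mM NaCl and run over a Superose 6 column.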

[10] = molecular target: Aβ fibrils in AD patients (Homo sapiens, UniProt P05067); assay: Saturation binding assay with insoluble Aβ fraction from AD brain
Procedure, shortened: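 Insoluble Aβ was extracted from AD gray matter by homogenization in 0.32 M sucrose, mesh sieving, and centrifugation in 1 M sucrose. This was followed by collagenase/dispase (2 mg/ml) digestion for 16 h at 37 °C and a discontinuous 1.05–1.8 M sucrose gradient.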

α-Syn fibrils = α-Syn fibrils (Homo sapiens, UniProt P37840); assay: [18F]-F0502B saturation binding assay with α-Syn PFFs; details: read-out: KD, α-Syn fibrils, 1 μM PFFs
Procedure, shortened: (§3)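 PFFs (1 μM) were incubated with [18F]-labelled test compound (5–900 nM) for 1 h at 37 °C in 30 mM Tris-HCl pH 7.4, 0.1% BSA, 0.5% sodium ascorbate. Nonspecific binding was defined with 2 μM unlabeled compound. Samples were filtered, washed twice and counted by scintillation, in duplicate. Kd and Bmax were obtained by nonlinear fit to Y = Bmax*X/(X+Kd).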

Aβ1–42 fibrils = Aβ1–42 fibrils (Homo sapiens, UniProt P05067); assay: [18F]-F0502B saturation binding assay with Aβ PFFs; details: read-out: KD, Aβ fibrils, 1 μM PFFs
Procedure, shortened: as §3

Tau fibrils = Tau fibrils (Homo sapiens, UniProt P10636); assay: [18F]-F0502B saturation binding assay with Tau PFFs; details: read-out: KD, Tau fibrils, 1 μM PFFs
Procedure, shortened: as §3

α-Syn aggregation = details: cited from earlier work
[11] = system: synthetic α-Syn aggregates and Aβ fibrils; details: cited from earlier work
[12] = system: α-Syn aggregates in macaque brain; assay: PET imaging in non-human primate PD models; format: in vivo, rhesus macaques; details: control macaques
[13] = molecular target: α-Syn aggregates in macaque brain (Homo sapiens, UniProt P37840, A53T); assay: PET imaging in non-human primate PD models; format: in vivo, rhesus macaques; details: macaques injected with AAV-α-Syn A53T
[14] = molecular target: LBs in human brain sections (Homo sapiens, UniProt P37840); assay: Autoradiography with human brain slices; format: binding; details: PD versus AD patients; 4 nM tracer
Procedure, shortened: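 Post-mortem human brain slices, stored at −20 °C, were preincubated in PBS + 0.1% BSA (pH 7.4) to reach room temperature. They were then incubated with [18F]-labelled tracer at room temperature for 30 min, rinsed in cold buffer and once in distilled water, and dried. Slices were exposed to imaging plates for 3 h before development.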

Tau fibrils in AD patients, sequence (P10636 623-708 limits assumed): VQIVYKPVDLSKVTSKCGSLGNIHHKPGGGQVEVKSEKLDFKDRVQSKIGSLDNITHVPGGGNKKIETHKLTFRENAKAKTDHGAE
Aβ fibrils in AD patients, sequence (P05067 672-711 limits assumed): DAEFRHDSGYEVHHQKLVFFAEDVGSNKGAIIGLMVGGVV
Aβ PFFs, sequence (P05067 672-713 limits assumed): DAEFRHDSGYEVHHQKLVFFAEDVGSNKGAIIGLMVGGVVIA
Aβ1–42 fibrils, sequence (P05067 672-713 limits assumed): as above
Tau PFFs, sequence (P10636 1-441 isoform P10636-8): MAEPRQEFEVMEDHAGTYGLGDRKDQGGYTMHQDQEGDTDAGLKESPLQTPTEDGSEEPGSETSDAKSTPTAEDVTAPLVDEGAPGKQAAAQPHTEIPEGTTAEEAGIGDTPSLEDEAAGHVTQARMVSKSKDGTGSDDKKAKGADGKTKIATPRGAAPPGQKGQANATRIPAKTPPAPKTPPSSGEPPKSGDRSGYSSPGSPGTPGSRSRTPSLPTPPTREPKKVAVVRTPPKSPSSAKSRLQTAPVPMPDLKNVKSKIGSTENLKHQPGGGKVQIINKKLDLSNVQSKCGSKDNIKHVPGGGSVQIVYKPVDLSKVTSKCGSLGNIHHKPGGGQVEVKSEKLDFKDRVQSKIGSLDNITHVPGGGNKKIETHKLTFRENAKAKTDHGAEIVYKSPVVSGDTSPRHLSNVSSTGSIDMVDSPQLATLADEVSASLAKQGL
Tau fibrils, sequence (P10636 1-441 isoform P10636-8): as above

Compound: Cc1cc2nc(/C=C/c3ccc(O)c(Br)c3)sc2cc1N(C)CCOCCF [F0502B]
- Cl rate [1]: approximately 33.6 L/h/kg
- plasma half-life t1/2 [1]: 6.9 min
- brain versus plasma (B/P) ratio ([1]; 1 min): 0.106
- brain versus plasma (B/P) ratio ([1]; 1 h): 13.37
- Ki [2]: 3.4 nM
- signals in neurons with α-Syn aggregates [3]: specific association of F0502B with α-Syn aggregates
- ex vivo staining of α-Syn aggregates after i.v. injection (α-Syn aggregates): selectively stains α-Syn aggregates
- binding selectivity toward α-Syn PFFs versus Aβ and Tau PFFs (α-Syn PFFs; counter screening): stronger binding affinity with α-Syn PFFs than with Aβ and Tau PFFs
- binding activities toward α-Syn PFFs (α-Syn PFFs; ThT positive control): specifically bound α-Syn fibrils
- ex vivo staining of Aβ or Tau aggregates after i.v. injection (Aβ or Tau aggregates): not Aβ or Tau aggregates
- staining of Aβ plaques or NFTs in AD brains (Aβ plaques or NFTs in AD): but not Aβ plaques or NFTs
- staining of Aβ plaques or NFTs in mouse brain sections (Aβ plaques or NFTs): but not Aβ plaques or NFTs; also recorded: weakly associated with Aβ aggregates
- binding to Tau fibrils (Tau PFFs): poorly bound
- staining of α-Syn deposits in mouse brain sections [4]: specific association of F0502B with α-Syn aggregates
- staining of α-Syn inclusions [5]: stained the α-Syn inclusions that were positive for p-S129 and 5G4
- Kd ([6]; read-out: KD, aggregated α-Syn in DLB patients, DLB): 6.23 nM
- Kd ([6]; read-out: KD, aggregated α-Syn in PD patients, PD): 3.68 nM
- binding to Aβ fibrils (Aβ PFFs): poorly bound
- effect on complete cell count or liver/renal functions (Toxicology test in mice): did not alter complete cell count or liver/renal functions
- staining of α-Syn pathology in patient brain slides [7]: specific association of F0502B with α-Syn aggregates
- Kd ([8]; read-out: KD for α-Syn deposits in PD brains, PD brains): 4.26 to 7.32 nM
- Kd ([8]; read-out: Kd, DLB brain homogenates, unfractionated human DLB brain homogenates): 9.79 nM
- Kd ([8]; read-out: Kd, PD brain homogenates, unfractionated human PD brain homogenates): 4.26 nM

Compound: Cc1cc2nc(/C=C/c3ccc(O)c(Br)c3)sc2cc1N(C)CCOCCF [[^18F]-F0502B]
- Kd ([9]; read-out: KD, Tau fibrils in AD patients): 151 nM
- Kd ([10]; read-out: KD, Aβ fibrils in AD patients): 108 nM
- Kd (α-Syn fibrils): 11 nM
- Kd (Aβ1–42 fibrils): 109 nM
- Kd (Tau fibrils): 120 nM

Compound: Oc1ccc(-c2cc(-c3cccc(Br)c3)n[nH]2)cc1O [anle138c]
- inhibition of α-Syn aggregation (α-Syn aggregation): complete the inhibition of α-Syn aggregation; also recorded: strong inhibition of α-Syn aggregation

- staining of α-Syn deposits in mouse brain sections [4]: stained all of these aggregates
Compound: thioflavin-S [ThS, reference compound]
- staining of Aβ plaques or NFTs in mouse brain sections (Aβ plaques or NFTs): stained all of these aggregates

Compound: CN(C)c1ncc(/C=C/c2nc3ccc(OCCF)cc3o2)s1 [BF-227]
- binding to α-Syn aggregates and Aβ fibrils in vitro [11]: binds to both synthetic α-Syn aggregates and Aβ fibrils in vitro

Compound: Cc1cc2nc(/C=C/c3ccc(O)c(Br)c3)sc2cc1N(C)CCOCC[18F] [[^18F]-F0502B]
- Bmax, Tau fibrils in AD patients [9]: 1.14 fmol/nmol
- Bmax, Aβ fibrils in AD patients [10]: 2.34 fmol/nmol
- Bmax, aggregated α-Syn in DLB patients ([6]; DLB): 12.30 fmol/nmol
- Bmax, aggregated α-Syn in PD patients ([6]; PD): 14.95 fmol/nmol
- PET signal in brain [12]: devoid of radiotracer retention
- PET signal in brain [13]: demonstrable signals in the striatal regions
- autoradiographic binding to human brain sections [14]: selectively associated with LBs in brain sections from PD but not AD patients
- specific binding in PD/AD/healthy control tissues ([8]; total and nonspecific binding curves, frontal cortex): only specific binding with PD tissues but not AD or control tissues
